According to publication PMC10354499 (RSC Advances, 2023):

Experiments:
CT-DNA relative to BSA = assay: Relative stability constant ln; details: natural logarithm of ratio of CT-DNA to BSA binding constants
In short: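 KDNA: CT-DNA (0–8 μM) was titrated against 20 μM test compound in PBS with ~2% (v/v) DMSO final. Mixtures were incubated 10 min and read by UV-vis, with DNA absorbance cancelled in the reference. KDNA was the slope/intercept ratio of [DNA]/(εa−εf) vs [DNA] (Wolfe–Shimer). KBSA: 0–10 μM compound was added to 6 μM BSA in PBS pH 7.2, 10 min at 25 °C, A280 read, Benesi–Hildebrand fit.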

[1] = Selective toxicity, MTT assay in HEK-293 cells; format: cell-based, human; details: human, HEK-293 cells
In short: (§1)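 HEK-293 cells were grown in DMEM with 10% FBS, 1% penicillin–streptomycin, 1% L-glutamine and 2.5% HEPES. Cells were seeded at 15 000 cells/well, held 24 h (37 °C, 5% CO2), then exposed to test compound for 24 h. MTT (5 mg mL−1 in PBS) plus medium was added for 4 h, then aspirated, and formazan was dissolved in DMSO. Absorbance was read at 570/690 nm; percentage viability by formula, triplicate.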

HEK-293 cells = assay: Selective toxicity, MTT assay in HEK-293 cells; format: cell-based, human; details: at respective MCF-7 IC50 concentration, 24 hours, MTT
In short: as §1

MCF-7 cells = details: read-out: IC50 (MCF-7); known breast cancer antineoplastic drug; cited from earlier work

SMILES: CC1(C)CC(=O)C2=C(C1)Oc1ncnc(Nc3ccccc3)c1C2c1ccccc1F (centres unmarked) [Compound 3a, 5-(2-Fluorophenyl)-8,8-dimethyl-4-(phenylamino)-5,7,8,9-tetrahydro-6H-chromeno[2,3-d]pyrimidin-6-one]
- ln(KDNA/KBSA) (CT-DNA relative to BSA): lowest
- viability at 24 h [1]: 96.6%

SMILES: CC1(C)CC(=O)C2=C(C1)Oc1ncnc(Nc3cccc(-[c-]4cccc4)c3)c1C2c1ccccc1F.[Fe+2].c1cc[cH-]c1 (centres unmarked) [Compound 3j, 4-((3-Ferrocenylphenyl)amino)-5-(2-fluorophenyl)-8,8-dimethyl-5,7,8,9-tetrahydro-6H-chromeno[2,3-d]pyrimidin-6-one]
- ln(KDNA/KBSA) (CT-DNA relative to BSA): highest
- cell viability (HEK-293) (HEK-293 cells): 107.43%

SMILES: CC[C@]1(O)C[C@@H]2CN(CCc3c([nH]c4ccccc34)[C@@](C(=O)OC)(c3cc4c(cc3OC)N(C)[C@H]3[C@@](O)(C(=O)OC)[C@H](OC(C)=O)[C@]5(CC)C=CCN6CC[C@]43[C@@H]65)C2)C1 [Vinoblastine, vinblastine]
- IC50 (MCF-7 cells): 10.2 ± 0.39 µM
